# Results from different studies.
# Lines come from different studies, so protocols differ.
# Effect on: cell growth or viability
SMILES,cell line,method,tested at,time,viability
CC(=O)c1nn(-c2ccccc2Cl)/c(=N/N=C(\C)c2ccc(NC(=O)c3ccccc3)cc2)s1,HepG2,MTT,5 µM,,6.09%
CC(C)(C)c1cnc(CSc2cnc(NC(=O)C3CCN(C(=O)COCCOCCSc4cccc5c4C(=O)N(C4CCC(=O)NC4=O)C5=O)CC3)s2)o1 (stereo not drawn),HH,CCK-8,0.5 µM,,13.5%
CC(=NNC(=O)c1ccccc1Br)c1ccc(Nc2nnc(-c3ccc(Cl)cc3)c3ccccc23)cc1,HepG2,MTT,0.625 µM,24 h,21.2%
CC(C)(C)c1cnc(CSc2cnc(NC(=O)C3CCN(CCCCCSc4cccc5c4CN(C4CCC(=O)NC4=O)C5=O)CC3)s2)o1 (stereo not drawn),HH,CCK-8,0.25 µM,,0%
O=C(C=Cc1ccccc1)Nc1ccc(Oc2nnc(-c3ccc(Cl)cc3)c3ccccc23)cc1,HepG2,MTT,5 µM,24 h,2.49%
CC(=NNC(=O)COc1ccc2c(C)c(Cc3ccccc3)c(=O)oc2c1C)c1ccc(Br)cc1,HepG2,MTT,100 µg/mL,,34.7%
CC(=O)Nc1ccc(/C(C)=N/N=c2\sc(C(C)=O)nn2-c2ccc(C)cc2)cc1,HepG2,MTT,0.312 µM,,100%
CC(=NNC(=O)c1cccnc1)c1ccc(Nc2nnc(-c3ccc(Cl)cc3)c3ccccc23)cc1,HepG2,MTT,2.5 µM,24 h,6.93%
CC(C)(C)c1cnc(CSc2cnc(NC(=O)C3CCN(CCCCSc4cccc5c4C(=O)N(C4CCC(=O)NC4=O)C5=O)CC3)s2)o1 (stereo not drawn),HH,CCK-8,1 nM,,100%
